Assay results published in ChEMBL document CHEMBL4680373, “Evaluation of 5-(Trifluoromethyl)-1,2,4-oxadiazole-Based Class IIa HDAC Inhibitors for Huntington's Disease” (ACS Med Chem Lett, 2021).
In brackets after ≈: the same amount, converted by molar mass.

What was measured:
[1] = Inhibition of Class 1/2b HDAC in human Jurkat E6.1 cells using Boc-Lys-(Ac)-AMC as substrate by fluorogenic assay; assay type: cell-based
Procedure, shortened: (§1)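 Whole-cell assay in Jurkat E6.1 cells with artificial fluorogenic substrates: Boc-Lys-(TFA)-AMC for class IIa/HDAC8 activity, which in this line is mostly HDAC4, and Boc-Lys-(Ac)-AMC for class I/IIb activity. IC50 given as the geometric mean of three experiments.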

[2] = Selectivity index, ratio of IC50 for Class 1/2b HDAC in human Jurkat E6.1 cells using Boc-Lys-(Ac)-AMC as substrate to IC50 for Class 2A HDAC4 in human Jurkat E6.1 cells using Boc-Lys-(TFA)-AMC as substrate by fluorogenic assay
Procedure, shortened: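 Human Jurkat E6.1 cells were assayed with two fluorogenic substrates. Boc-Lys-(TFA)-AMC reports class IIa activity, mostly HDAC4 in this line, and Boc-Lys-(Ac)-AMC reports class I/IIb activity. IC50s are geometric means of three experiments.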

Histone deacetylase 4 [3] = biological target: T1, Histone deacetylase 4 (Homo sapiens, UniProt P56524); assay: Inhibition of Class 2A HDAC4 in human Jurkat E6.1 cells using Boc-Lys-(TFA)-AMC as substrate by fluorogenic assay; assay type: cell-based; procedure, shortened: as §1
[4] = Kinetic solubility of the compound; assay type: physicochemical; details: read-out: Kinetic_solubility
[5] = Efflux ratio of permeability from basolateral to apical over apical to basolateral side in dog MDCK-MDR1 cells relative to wild type MDCK cells; assay type: ADME, cell-based, Canis lupus familiaris
[6] = Intrinsic Clearance in mouse liver microsomes; assay type: ADME, Microsome; details: read-out: CLH
Histone deacetylase 4 [7] = biological target: T1, Histone deacetylase 4; assay: Inhibition of HDAC4 (unknown origin) using Boc Lys(TFA) as substrate by fluorogenic assay
Procedure, shortened: (§2)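 Biochemical HDAC isoform assay with the artificial fluorogenic substrate Boc-Lys-(TFA)-AMC, which is specific to class IIa enzymes and HDAC8. IC50 taken as the geometric mean of three experiments.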

Histone deacetylase 1 = Histone deacetylase 1 (Homo sapiens, UniProt Q13547); assay: Inhibition of HDAC1 (unknown origin) using Ac-Arg-Gly-Lys(Ac) as substrate by fluorogenic assay
Histone deacetylase 9 = Histone deacetylase 9 (Homo sapiens, UniProt Q9UKV0); assay: Inhibition of HDAC9 (unknown origin) using Boc Lys(TFA) as substrate by fluorogenic assay; procedure, shortened: as §2
[8] = biological target: Histone deacetylase 3/Nuclear receptor corepressor 1 (HDAC3/NCoR1) (Homo sapiens); assay: Inhibition of HDAC3/NCOR1 (unknown origin) using Boc-Lys(Ac) as substrate by fluorogenic assay
[9] = biological target: T2, Protein deacetylase HDAC6 (Homo sapiens, UniProt Q9UBN7); assay: Inhibition of HDAC6 (unknown origin) expressed in human HEK-Freestyle cells using Boc-Lys(Ac) as substrate by fluorogenic assay; assay type: cell-based
T2 sequence (Q9UBN7 whole entry): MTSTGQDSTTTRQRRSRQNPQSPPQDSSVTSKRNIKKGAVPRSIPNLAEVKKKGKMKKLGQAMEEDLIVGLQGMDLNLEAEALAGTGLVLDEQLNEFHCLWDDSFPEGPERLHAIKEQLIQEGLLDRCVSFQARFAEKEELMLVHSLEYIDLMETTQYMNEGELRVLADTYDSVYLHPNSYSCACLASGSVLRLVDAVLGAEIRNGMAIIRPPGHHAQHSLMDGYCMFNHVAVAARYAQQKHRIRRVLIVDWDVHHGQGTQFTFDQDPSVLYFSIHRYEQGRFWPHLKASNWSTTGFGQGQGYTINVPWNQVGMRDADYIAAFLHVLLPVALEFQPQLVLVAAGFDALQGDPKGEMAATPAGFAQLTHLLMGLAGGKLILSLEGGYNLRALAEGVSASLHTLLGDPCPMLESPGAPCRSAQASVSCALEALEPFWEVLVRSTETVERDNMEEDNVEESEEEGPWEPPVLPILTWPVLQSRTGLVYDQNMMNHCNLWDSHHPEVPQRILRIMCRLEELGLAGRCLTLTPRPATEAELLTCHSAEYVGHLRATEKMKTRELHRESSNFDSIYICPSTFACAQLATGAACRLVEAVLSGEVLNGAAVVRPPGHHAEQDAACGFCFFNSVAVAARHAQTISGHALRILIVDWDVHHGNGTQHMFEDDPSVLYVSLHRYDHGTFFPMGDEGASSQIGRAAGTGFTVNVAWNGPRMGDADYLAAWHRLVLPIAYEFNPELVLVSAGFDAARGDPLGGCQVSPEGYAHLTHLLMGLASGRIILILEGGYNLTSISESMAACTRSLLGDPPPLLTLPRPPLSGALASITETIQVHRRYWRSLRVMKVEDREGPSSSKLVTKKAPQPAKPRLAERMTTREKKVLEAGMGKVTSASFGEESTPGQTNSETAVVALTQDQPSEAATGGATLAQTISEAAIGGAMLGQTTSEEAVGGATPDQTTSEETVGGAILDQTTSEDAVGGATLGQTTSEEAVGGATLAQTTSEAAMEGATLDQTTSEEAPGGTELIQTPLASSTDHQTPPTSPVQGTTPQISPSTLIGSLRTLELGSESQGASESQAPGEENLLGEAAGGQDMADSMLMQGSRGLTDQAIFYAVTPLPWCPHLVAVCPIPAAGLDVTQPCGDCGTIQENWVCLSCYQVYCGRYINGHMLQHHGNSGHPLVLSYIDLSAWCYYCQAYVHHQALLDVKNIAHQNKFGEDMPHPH
Procedure, shortened: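 HDAC6 was supplied as lysate of HEK cells overexpressing the enzyme. Activity was read with the class I/IIb-specific fluorogenic substrate Boc-Lys-(Ac)-AMC. IC50 is the geometric mean of three experiments.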

[10] = Apparent permeability of the compound in dog MDCK-MDR1 cells; assay type: ADME, cell-based, Canis lupus familiaris
Histone deacetylase 5 = Histone deacetylase 5 (Homo sapiens, UniProt Q9UQL6); assay: Inhibition of HDAC5 (unknown origin) using Boc Lys(TFA) as substrate by fluorogenic assay; procedure, shortened: as §2
Histone deacetylase 8 = biological target: T3, Histone deacetylase 8 (Homo sapiens, UniProt Q9BY41); assay: Inhibition of HDAC8 (unknown origin) using Boc-Lys(TFA) as substrate by fluorogenic assay; procedure, shortened: as §2
T3 sequence (Q9BY41 whole entry): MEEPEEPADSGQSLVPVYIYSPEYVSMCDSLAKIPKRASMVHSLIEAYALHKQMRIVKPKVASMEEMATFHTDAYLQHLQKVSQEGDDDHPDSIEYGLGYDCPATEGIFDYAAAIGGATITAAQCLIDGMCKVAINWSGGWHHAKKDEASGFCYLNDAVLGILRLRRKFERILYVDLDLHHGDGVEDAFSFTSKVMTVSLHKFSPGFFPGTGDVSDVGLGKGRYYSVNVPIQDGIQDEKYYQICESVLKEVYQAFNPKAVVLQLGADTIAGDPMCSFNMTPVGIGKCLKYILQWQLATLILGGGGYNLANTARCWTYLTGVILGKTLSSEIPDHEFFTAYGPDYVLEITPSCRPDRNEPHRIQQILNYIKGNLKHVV

Histone deacetylase 2 = Histone deacetylase 2 (Homo sapiens, UniProt Q92769); assay: Inhibition of HDAC2 (unknown origin) using Ac-Arg-Gly-Lys(Ac) as substrate by fluorogenic assay
[11] = Chemical stability of the compound in DMSO-d6 measured for 9 days at room temperature by 1H-NMR spectroscopy; assay type: physicochemical; details: 216 h; time 9 day

T1 sequence (P56524 whole entry): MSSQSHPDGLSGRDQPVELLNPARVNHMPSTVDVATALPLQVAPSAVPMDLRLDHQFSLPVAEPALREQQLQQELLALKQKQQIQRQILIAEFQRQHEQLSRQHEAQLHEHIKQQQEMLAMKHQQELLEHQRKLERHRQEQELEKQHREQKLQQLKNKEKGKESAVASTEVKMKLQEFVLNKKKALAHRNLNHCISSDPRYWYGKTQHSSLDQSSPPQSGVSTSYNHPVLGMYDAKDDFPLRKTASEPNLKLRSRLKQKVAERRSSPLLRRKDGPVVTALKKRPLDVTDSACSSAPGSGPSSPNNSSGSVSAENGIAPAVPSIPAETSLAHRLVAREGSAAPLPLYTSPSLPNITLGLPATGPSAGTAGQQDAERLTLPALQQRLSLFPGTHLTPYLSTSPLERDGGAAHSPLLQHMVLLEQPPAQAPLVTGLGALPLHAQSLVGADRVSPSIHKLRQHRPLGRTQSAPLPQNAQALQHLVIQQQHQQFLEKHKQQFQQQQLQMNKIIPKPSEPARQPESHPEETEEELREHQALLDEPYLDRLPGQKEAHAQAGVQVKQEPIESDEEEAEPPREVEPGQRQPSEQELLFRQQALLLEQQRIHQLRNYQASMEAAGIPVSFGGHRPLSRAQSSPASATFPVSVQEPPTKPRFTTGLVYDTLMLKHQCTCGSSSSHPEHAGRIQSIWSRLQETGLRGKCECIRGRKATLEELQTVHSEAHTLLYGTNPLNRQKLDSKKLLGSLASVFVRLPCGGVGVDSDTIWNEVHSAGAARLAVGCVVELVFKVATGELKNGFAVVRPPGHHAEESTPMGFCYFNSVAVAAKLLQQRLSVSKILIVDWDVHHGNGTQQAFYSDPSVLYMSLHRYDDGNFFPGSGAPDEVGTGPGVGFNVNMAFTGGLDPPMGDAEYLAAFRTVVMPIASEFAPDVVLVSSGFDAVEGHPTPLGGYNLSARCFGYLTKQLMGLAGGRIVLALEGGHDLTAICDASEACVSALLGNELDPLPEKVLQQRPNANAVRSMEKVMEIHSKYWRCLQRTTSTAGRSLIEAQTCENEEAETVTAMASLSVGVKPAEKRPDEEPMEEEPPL
Chain of Histone deacetylase 2 (Q92769 whole entry): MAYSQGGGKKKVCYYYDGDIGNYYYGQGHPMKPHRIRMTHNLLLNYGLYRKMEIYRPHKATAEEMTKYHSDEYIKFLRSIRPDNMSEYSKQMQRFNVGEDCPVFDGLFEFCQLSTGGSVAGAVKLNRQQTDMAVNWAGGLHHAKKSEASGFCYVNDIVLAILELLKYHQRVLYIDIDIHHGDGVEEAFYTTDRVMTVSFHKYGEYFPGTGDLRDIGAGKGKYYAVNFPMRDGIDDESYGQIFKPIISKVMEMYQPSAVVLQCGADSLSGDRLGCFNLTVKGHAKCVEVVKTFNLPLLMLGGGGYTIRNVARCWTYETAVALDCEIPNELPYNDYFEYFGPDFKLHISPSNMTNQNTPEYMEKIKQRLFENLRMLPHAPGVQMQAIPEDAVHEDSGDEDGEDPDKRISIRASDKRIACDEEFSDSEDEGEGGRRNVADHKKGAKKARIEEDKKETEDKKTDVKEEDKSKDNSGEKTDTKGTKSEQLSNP
Chain of Histone deacetylase 1 (Q13547 whole entry): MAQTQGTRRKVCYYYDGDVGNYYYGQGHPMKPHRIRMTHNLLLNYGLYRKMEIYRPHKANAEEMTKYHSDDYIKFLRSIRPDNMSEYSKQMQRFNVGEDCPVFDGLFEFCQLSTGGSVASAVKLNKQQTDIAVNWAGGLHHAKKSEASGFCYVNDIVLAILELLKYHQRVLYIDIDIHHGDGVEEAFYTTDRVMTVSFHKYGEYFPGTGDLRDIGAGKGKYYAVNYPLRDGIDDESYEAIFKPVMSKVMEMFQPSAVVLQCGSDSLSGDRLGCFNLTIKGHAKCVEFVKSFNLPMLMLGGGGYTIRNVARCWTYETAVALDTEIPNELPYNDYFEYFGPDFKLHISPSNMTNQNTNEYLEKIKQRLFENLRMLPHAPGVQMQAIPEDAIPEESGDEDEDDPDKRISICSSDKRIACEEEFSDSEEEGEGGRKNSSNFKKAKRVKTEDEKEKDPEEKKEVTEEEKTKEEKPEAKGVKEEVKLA
Chain of Histone deacetylase 5 (Q9UQL6 whole entry): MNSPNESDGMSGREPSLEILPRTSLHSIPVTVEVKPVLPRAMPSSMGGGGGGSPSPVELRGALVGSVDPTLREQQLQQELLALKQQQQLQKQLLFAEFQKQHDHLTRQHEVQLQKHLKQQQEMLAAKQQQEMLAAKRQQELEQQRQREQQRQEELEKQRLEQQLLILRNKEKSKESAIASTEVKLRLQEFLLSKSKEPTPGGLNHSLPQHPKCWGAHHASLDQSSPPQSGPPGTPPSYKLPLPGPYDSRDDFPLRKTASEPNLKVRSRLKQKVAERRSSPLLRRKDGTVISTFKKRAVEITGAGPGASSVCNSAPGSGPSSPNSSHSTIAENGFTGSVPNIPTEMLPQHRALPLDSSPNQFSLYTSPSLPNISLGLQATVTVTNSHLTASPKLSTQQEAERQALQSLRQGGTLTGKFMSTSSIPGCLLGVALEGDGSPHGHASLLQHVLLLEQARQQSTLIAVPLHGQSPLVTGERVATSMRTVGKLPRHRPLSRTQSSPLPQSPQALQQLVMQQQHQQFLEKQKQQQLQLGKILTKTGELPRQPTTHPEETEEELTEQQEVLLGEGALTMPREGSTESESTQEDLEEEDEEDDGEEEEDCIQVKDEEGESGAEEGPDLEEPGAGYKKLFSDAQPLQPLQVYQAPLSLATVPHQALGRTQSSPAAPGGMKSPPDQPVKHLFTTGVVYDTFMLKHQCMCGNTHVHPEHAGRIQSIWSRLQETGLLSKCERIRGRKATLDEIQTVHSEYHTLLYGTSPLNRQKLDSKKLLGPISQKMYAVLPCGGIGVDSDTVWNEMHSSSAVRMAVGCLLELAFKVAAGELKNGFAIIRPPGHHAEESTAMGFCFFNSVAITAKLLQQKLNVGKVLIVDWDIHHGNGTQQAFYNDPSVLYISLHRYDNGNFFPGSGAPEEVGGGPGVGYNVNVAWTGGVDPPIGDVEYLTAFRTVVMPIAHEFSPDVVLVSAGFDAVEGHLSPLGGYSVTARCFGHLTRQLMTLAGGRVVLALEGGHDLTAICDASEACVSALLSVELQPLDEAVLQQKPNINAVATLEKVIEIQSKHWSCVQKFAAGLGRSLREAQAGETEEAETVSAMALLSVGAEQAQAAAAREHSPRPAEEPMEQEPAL
Chain of Histone deacetylase 9 (Q9UKV0 whole entry): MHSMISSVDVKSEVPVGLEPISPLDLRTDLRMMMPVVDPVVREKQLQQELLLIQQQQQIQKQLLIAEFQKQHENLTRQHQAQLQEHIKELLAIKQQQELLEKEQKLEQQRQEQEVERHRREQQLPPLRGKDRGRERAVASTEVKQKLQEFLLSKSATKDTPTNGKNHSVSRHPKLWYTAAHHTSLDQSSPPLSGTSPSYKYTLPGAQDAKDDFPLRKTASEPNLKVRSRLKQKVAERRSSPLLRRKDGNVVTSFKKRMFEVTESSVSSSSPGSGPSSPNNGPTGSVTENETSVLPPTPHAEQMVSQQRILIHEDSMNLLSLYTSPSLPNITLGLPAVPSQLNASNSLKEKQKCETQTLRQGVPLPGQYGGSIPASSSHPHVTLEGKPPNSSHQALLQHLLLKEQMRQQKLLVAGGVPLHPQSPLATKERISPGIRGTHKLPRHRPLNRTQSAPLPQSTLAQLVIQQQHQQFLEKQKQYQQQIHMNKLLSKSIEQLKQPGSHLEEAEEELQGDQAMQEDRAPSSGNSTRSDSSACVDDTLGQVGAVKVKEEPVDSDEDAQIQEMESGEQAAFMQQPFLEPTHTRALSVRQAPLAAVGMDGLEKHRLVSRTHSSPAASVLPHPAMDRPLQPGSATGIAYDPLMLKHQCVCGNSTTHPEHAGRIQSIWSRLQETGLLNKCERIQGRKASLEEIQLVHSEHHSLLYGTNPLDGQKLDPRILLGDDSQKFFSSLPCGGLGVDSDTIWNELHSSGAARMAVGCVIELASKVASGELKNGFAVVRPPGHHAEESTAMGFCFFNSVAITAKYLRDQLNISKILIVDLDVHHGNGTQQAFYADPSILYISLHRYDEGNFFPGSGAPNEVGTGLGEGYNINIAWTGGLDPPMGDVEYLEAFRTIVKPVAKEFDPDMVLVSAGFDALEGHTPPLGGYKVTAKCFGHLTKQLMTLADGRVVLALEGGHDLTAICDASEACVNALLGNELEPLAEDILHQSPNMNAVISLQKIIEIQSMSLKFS

Compound	IC50 [1] [nM]	IC50 (Histone deacetylase 4 [3]) [nM]	solubility kinetic [4] [µM]	Ratio [5]	CLint scaled [6] [mL/min/kg]	IC50 (Histone deacetylase 4 [7]) [nM]	Ratio IC50 [2]	other results
CCCN(CCC)C[C@@H](C)NC(=O)c1ccc(-c2noc(C)n2)cc1	–	> 50000	–	–	–	> 50000	–	–
C[C@H](CN1CCC(F)(F)C1)NC(=O)c1ccc(-c2noc(C(F)(F)F)n2)cc1	> 50000	1300	52 (≈ 21 µg/mL)	–	–	230	>38	–
C[C@H](CN1CCC(F)(F)CC1)NC(=O)c1ccc(-c2noc(C(F)(F)F)n2)cc1	> 50000	380	25 (≈ 10.5 µg/mL)	–	–	130	>132	–
CCCN(CCC)C[C@@H](C)NC(=O)c1ccc(-c2ncon2)cc1	–	> 50000	–	–	–	> 50000	–	–
C[C@H](CN1CCC[C@H]1C)NC(=O)c1ccc(-c2noc(C(F)(F)F)n2)cc1	14000	600	178 (≈ 68.1 µg/mL)	–	–	70	–	–
CCCN(CCC)C[C@@H](C)NC(=O)c1ccc(-c2nc(C(F)(F)F)no2)cc1	–	> 50000	–	–	–	28000	–	–
CCCN(CCC)C[C@@H](C)NC(=O)c1ccc(-c2noc(C(F)F)n2)cc1	–	19000	–	–	–	890	–	–
CCCN(CCC)C[C@@H](C)NC(=O)c1ccc(-c2noc(C(F)(F)F)n2)cc1	3000	–	140 (≈ 55.8 µg/mL)	–	834	–	–	IC50 (Histone deacetylase 1): 6000 nM; IC50 [9]: 6400 nM; Papp [10]: 54.1 ×10⁻⁶ cm/s; Stabilty [11]: Stable; IC50 (Histone deacetylase 8): 2900 nM; IC50 (Histone deacetylase 2): 9300 nM
C[C@@H](CN1CCCC1)NC(=O)c1ccc(-c2noc(C(F)(F)F)n2)cc1	43000	730	–	–	–	50	59	–

More lines, in order of falling IC50 (Histone deacetylase 4 [3]), values ahead:

IC50 [1] [nM]	IC50 (Histone deacetylase 4 [3]) [nM]	solubility kinetic [4] [µM]	Ratio [5]	CLint scaled [6] [mL/min/kg]	IC50 (Histone deacetylase 4 [7]) [nM]	Compound	Ratio IC50 [2]	other results
12000	310	–	–	–	280	CC(C)(CN1CCCC1)NC(=O)c1ccc(-c2noc(C(F)(F)F)n2)cc1	39	–
3700	250	169 (≈ 59.9 µg/mL)	–	76	30	O=C(NCCN1CCCC1)c1ccc(-c2noc(C(F)(F)F)n2)cc1	–	IC50 (Histone deacetylase 1): 13000 nM; IC50 (Histone deacetylase 9): 70 nM; IC50 [8]: 5100 nM; IC50 [9]: 9800 nM; Papp [10]: 60.4 ×10⁻⁶ cm/s; IC50 (Histone deacetylase 5): 90 nM; IC50 (Histone deacetylase 8): 2800 nM; IC50 (Histone deacetylase 2): 26000 nM
6400	180	–	–	–	40	O=C(NC1(CN2CCCC2)CC1)c1ccc(-c2noc(C(F)(F)F)n2)cc1	36	–
10300	100	–	1.2	214	30	C[C@H](CN1CCC(F)CC1)NC(=O)c1ccc(-c2noc(C(F)(F)F)n2)cc1	103	–
9000	70	157 (≈ 60 µg/mL)	1.6	66	–	C[C@H](CN1CCCCC1)NC(=O)c1ccc(-c2noc(C(F)(F)F)n2)cc1	129	–
10000	70	178 (≈ 65.6 µg/mL)	2.2	65	10	C[C@H](CN1CCCC1)NC(=O)c1ccc(-c2noc(C(F)(F)F)n2)cc1	143	–
3600	60	–	1.2	661	20	C[C@H](CN1CCC[C@@H](OC(F)F)C1)NC(=O)c1ccc(-c2noc(C(F)(F)F)n2)cc1	60	–
1700	30	–	1.2	128	10	C[C@H](CN1CCCCCC1)NC(=O)c1ccc(-c2noc(C(F)(F)F)n2)cc1	57	–
1500	10	51 (≈ 22.9 µg/mL)	1.1	757	3	C[C@H](CN1CCC[C@H](OC(F)F)C1)NC(=O)c1ccc(-c2noc(C(F)(F)F)n2)cc1	150	–
520	10	150 (≈ 61.6 µg/mL)	1	1290	2	C[C@H](CN1CCCC(C)(C)C1)NC(=O)c1ccc(-c2noc(C(F)(F)F)n2)cc1	52	–
